This note sets out measurements from ChEMBL document CHEMBL3112440, “Design, synthesis, and SAR of a series of activated protein C (APC) inhibitors with selectivity against thrombin for the treatment of haemophilia” (Bioorg Med Chem Lett, 2014).

Activity calls are given as the source filed them. No cut-off for these calls is given here.

The term Ki denotes the dissociation constant of the complex between target and ligand, obtained from inhibition or displacement. What is called IC50 is the concentration that inhibits the measured activity by half. In general, chromatographic logD refers to a lipophilicity value derived from retention on a column. Low values mean a more hydrophilic compound, high ones a more lipophilic compound. The term inhibition denotes how much of the control response was suppressed.

For one series, the system named is Plasma. Nature of the series: Antifibrinolytic activity in human citrated plasma assessed as prolongation of clot-lysis time at 28 uM by spectrophotometric analysis. Format: functional, cell-free.
Conditions: not given
The method, boiled down: (§1)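 Citrated plasma from healthy volunteers. Tissue plasminogen activator was added to start plasmin generation, and clot-lysis time was recorded with test compound present (n = 2).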
Turning to `N=C(N)c1ccc(CNC(=O)C(CCC2CCNCC2)NC(=O)[C@@H](CC2CCCCC2)NCC(=O)O)cc1` (mixture of isomers), the outcome was Active.

The next series has as its system Plasma. The series is described as follows: Antifibrinolytic activity in human citrated plasma assessed as prolongation of clot-lysis time at 101 uM by spectrophotometric analysis. The series is classed as functional, cell-free.
Conditions: not given
The method, boiled down:
as §1
In the case of `N=C(N)c1ccc(CNC(=O)C2(NC(=O)[C@H](NCC(=O)O)C3CCCCC3)Cc3ccccc3C2)cc1`, the outcome was Active.

The next series addresses T1, Coagulation factor VII (Homo sapiens, UniProt P08709).
T1 sequence (P08709 whole entry): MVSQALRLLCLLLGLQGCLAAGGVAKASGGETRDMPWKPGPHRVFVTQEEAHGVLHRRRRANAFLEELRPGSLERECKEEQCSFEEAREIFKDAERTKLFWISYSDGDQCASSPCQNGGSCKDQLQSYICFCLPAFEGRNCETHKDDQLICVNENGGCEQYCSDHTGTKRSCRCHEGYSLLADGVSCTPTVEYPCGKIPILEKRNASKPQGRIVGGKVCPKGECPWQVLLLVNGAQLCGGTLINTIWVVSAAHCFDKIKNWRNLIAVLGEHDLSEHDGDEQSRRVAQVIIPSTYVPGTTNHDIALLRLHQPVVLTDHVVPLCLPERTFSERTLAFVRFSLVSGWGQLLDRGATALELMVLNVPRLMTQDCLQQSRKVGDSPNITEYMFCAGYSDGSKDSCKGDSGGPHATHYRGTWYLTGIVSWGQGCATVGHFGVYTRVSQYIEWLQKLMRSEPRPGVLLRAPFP
The series is described as follows: Competitive inhibition of human coagulation factor 7a using spectrozyme as substrate.
Conditions: not given
The method, boiled down:
(§2)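 Ki values were calculated from the IC50 values measured in the enzyme screening assays.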
Turning to `N=C(N)c1ccc(CNC(=O)C(CCC2CCNCC2)NC(=O)[C@@H](CC2CCCCC2)NCC(=O)O)cc1` (mixture of isomers), the Ki is > 100 µM.
On the same count and under the same terms, the result for `N=C(N)c1ccc(CNC(=O)C2(NC(=O)[C@H](NCC(=O)O)C3CCCCC3)Cc3ccccc3C2)cc1` reads 7 µM.

The next series has as its target T2, Coagulation factor XI (Homo sapiens, UniProt P03951). Nature of the series: Competitive inhibition of human coagulation factor 11a using S-2366 as substrate.
Conditions: not given
In short, it runs like this:
as §2
With `N=C(N)c1ccc(CNC(=O)[C@H](Cc2ccc(O)cc2)NC(=O)[C@@H](CC2CCCCC2)NCC(=O)O)cc1`, the affinity corresponds to a Ki of 0.8 µM.
The same measure, in the same setting: the figure for `N=C(N)c1ccc(CNC(=O)C(CCC2CCNCC2)NC(=O)[C@@H](CC2CCCCC2)NCC(=O)O)cc1` (mixture of isomers) is > 19 µM; for `N=C(N)c1ccc(CNC(=O)[C@@H](NC(=O)[C@@H](CC2CCCCC2)NCC(=O)O)C2CCNCC2)cc1` it is > 19 µM.
As to `N=C(N)c1ccc(CNC(=O)C2(NC(=O)[C@H](NCC(=O)O)C3CCCCC3)Cc3ccccc3C2)cc1`, the Ki was > 19 µM.

Another series deals with T3, Coagulation factor X (Homo sapiens, UniProt P00742). The series is described as follows: Competitive inhibition of human coagulation factor 10a using S-2765 as substrate.
Conditions: not given
In short, it runs like this: as §2
In the case of `N=C(N)c1ccc(CNC(=O)[C@H](Cc2ccc(O)cc2)NC(=O)[C@@H](CC2CCCCC2)NCC(=O)O)cc1`, the affinity, expressed as Ki, was 8 µM.
On the same count and under the same terms, the figure for `N=C(N)c1ccc(CNC(=O)C(CCC2CCNCC2)NC(=O)[C@@H](CC2CCCCC2)NCC(=O)O)cc1` (mixture of isomers) is > 43 µM.
Still for that read-out and setting: the result for `N=C(N)c1ccc(CNC(=O)C2(NC(=O)[C@H](NCC(=O)O)C3CCCCC3)Cc3ccccc3C2)cc1` reads 16 µM.

The target in a further series is T4, Prothrombin (Homo sapiens, UniProt P00734). Nature of the series: Competitive inhibition of human thrombin using S-2366 as substrate.
Conditions: not given
In short, it runs like this: as §2
Turning to `N=C(N)c1ccc(CNC(=O)[C@H](Cc2ccc(O)cc2)NC(=O)[C@@H](CC2CCCCC2)NCC(=O)O)cc1`, the affinity, expressed as Ki, was 2 µM. In other words, the single-digit micromolar range.
Still for that read-out and setting: the figure for `N=C(N)c1ccc(CNC(=O)C(CCC2CCNCC2)NC(=O)[C@@H](CC2CCCCC2)NCC(=O)O)cc1` (mixture of isomers) is 12 µM; for `N=C(N)c1ccc(CNC(=O)[C@@H](NC(=O)[C@@H](CC2CCCCC2)NCC(=O)O)C2CCNCC2)cc1` it is 14 µM.
On the same count and under the same terms, the figure for `N=C(N)c1ccc(CNC(=O)C2(NC(=O)[C@H](NCC(=O)O)C3CCCCC3)Cc3ccccc3C2)cc1` is 19 µM.

For the next series, the target named is T5, Vitamin K-dependent protein C (Homo sapiens, UniProt P04070). Nature of the series: Competitive inhibition of human APC using S-2366 as substrate.
Conditions: not given
The method, boiled down: as §2
In the case of `N=C(N)c1ccc(CNC(=O)[C@H](Cc2ccc(O)cc2)NC(=O)[C@@H](CC2CCCCC2)NCC(=O)O)cc1`, the affinity corresponds to a Ki of 100 nM.
On the same count and under the same terms, the result for `N=C(N)c1ccc(CNC(=O)C(CCC2CCNCC2)NC(=O)[C@@H](CC2CCCCC2)NCC(=O)O)cc1` (mixture of isomers) reads 300 nM; that for `N=C(N)c1ccc(CNC(=O)[C@@H](NC(=O)[C@@H](CC2CCCCC2)NCC(=O)O)C2CCNCC2)cc1`, 900 nM; that for `N=C(N)c1ccc(CNC(=O)C2(NC(=O)[C@H](NCC(=O)O)C3CCCCC3)Cc3ccccc3C2)cc1`, 500 nM.

The next series concerns the target T1, Coagulation factor VII. The series is described as follows: Inhibition of human coagulation factor 7a using spectrozyme as substrate preincubated for 300 seconds followed by substrate addition measured after 40 mins by spectrophotometric analysis in presence of tissue factor.
Conditions: not given
As for `N=C(N)c1ccc(CNC(=O)C(CCC2CCNCC2)NC(=O)[C@@H](CC2CCCCC2)NCC(=O)O)cc1` (mixture of isomers), the IC50 was > 133 µM.
Still for that read-out and setting: the result for `N=C(N)c1ccc(CNC(=O)C2(NC(=O)[C@H](NCC(=O)O)C3CCCCC3)Cc3ccccc3C2)cc1` reads 8.9 µM.

Test system in the next series: not listed separately
The series is described as follows: Lipophilicity, log D of the compound at pH 7.4 by chromatographic method. The conditions noted are these: buffer. The series is classed as physicochemical.
The compound `N=C(N)c1ccc(CNC(=O)[C@H](Cc2ccc(O)cc2)NC(=O)[C@@H](CC2CCCCC2)NCC(=O)O)cc1` had a chromatographic logD of 0.02.
With `N=C(N)c1ccc(CNC(=O)C(CCC2CCNCC2)NC(=O)[C@@H](CC2CCCCC2)NCC(=O)O)cc1` (mixture of isomers), the chromatographic logD was < 0.
Still for that read-out and setting: the figure for `N=C(N)c1ccc(CNC(=O)C2(NC(=O)[C@H](NCC(=O)O)C3CCCCC3)Cc3ccccc3C2)cc1` is 0.93.

In the next series the target is Coagulation factor IX (Homo sapiens) (UniProt P00740). Nature of the series: Inhibition of coagulation factor 9a (unknown origin)-mediated hydrolysis of Z-D-Arg-Gly-Arg-pNA at 100 uM relative to control.
Conditions: not given
Turning to `N=C(N)c1ccc(CNC(=O)C(CCC2CCNCC2)NC(=O)[C@@H](CC2CCCCC2)NCC(=O)O)cc1` (mixture of isomers), the inhibition entry was “inactive”.
Same read-out and setting: the figure for `N=C(N)c1ccc(CNC(=O)C2(NC(=O)[C@H](NCC(=O)O)C3CCCCC3)Cc3ccccc3C2)cc1` is 40%.

Another series has as its target T2, Coagulation factor XI. Nature of the series: Inhibition of human coagulation factor 11a using S-2366 as substrate preincubated for 300 seconds followed by substrate addition measured after 40 mins by spectrophotometric analysis.
Conditions: not given
On to `N=C(N)c1ccc(CNC(=O)[C@H](Cc2ccc(O)cc2)NC(=O)[C@@H](CC2CCCCC2)NCC(=O)O)cc1`, for which the IC50 was 1.9 µM.
The same measure, in the same setting: the figure for `N=C(N)c1ccc(CNC(=O)C(CCC2CCNCC2)NC(=O)[C@@H](CC2CCCCC2)NCC(=O)O)cc1` (mixture of isomers) is > 44 µM; for `N=C(N)c1ccc(CNC(=O)[C@@H](NC(=O)[C@@H](CC2CCCCC2)NCC(=O)O)C2CCNCC2)cc1` it is > 44 µM; for `N=C(N)c1ccc(CNC(=O)C2(NC(=O)[C@H](NCC(=O)O)C3CCCCC3)Cc3ccccc3C2)cc1` it is > 44 µM.

A further series has as its target T3, Coagulation factor X. The series is described as follows: Inhibition of human coagulation factor 10a using S-2765 as substrate preincubated for 300 seconds followed by substrate addition measured after 40 mins by spectrophotometric analysis.
Conditions: not given
With `N=C(N)c1ccc(CNC(=O)[C@H](Cc2ccc(O)cc2)NC(=O)[C@@H](CC2CCCCC2)NCC(=O)O)cc1`, the IC50 amounted to 23 µM.
With `N=C(N)c1ccc(CNC(=O)C(CCC2CCNCC2)NC(=O)[C@@H](CC2CCCCC2)NCC(=O)O)cc1` (mixture of isomers), the IC50 was > 130 µM.
The same measure, in the same setting: the figure for `N=C(N)c1ccc(CNC(=O)C2(NC(=O)[C@H](NCC(=O)O)C3CCCCC3)Cc3ccccc3C2)cc1` is 48 µM.

The species entered for another series is Homo sapiens. Nature of the series: Selectivity ratio of IC50 for human thrombin to IC50 for human APC.
Conditions: not given
Consider `N=C(N)c1ccc(CNC(=O)[C@H](Cc2ccc(O)cc2)NC(=O)[C@@H](CC2CCCCC2)NCC(=O)O)cc1`, for which the Ratio IC50 came out at 15.
The same measure, in the same setting: the figure for `N=C(N)c1ccc(CNC(=O)C(CCC2CCNCC2)NC(=O)[C@@H](CC2CCCCC2)NCC(=O)O)cc1` (mixture of isomers) is 23; for `N=C(N)c1ccc(CNC(=O)[C@@H](NC(=O)[C@@H](CC2CCCCC2)NCC(=O)O)C2CCNCC2)cc1` it is 8.4; for `N=C(N)c1ccc(CNC(=O)C2(NC(=O)[C@H](NCC(=O)O)C3CCCCC3)Cc3ccccc3C2)cc1` it is 21.

The next series addresses T4, Prothrombin. Nature of the series: Inhibition of human thrombin using S-2366 as substrate preincubated for 300 seconds followed by substrate addition measured after 40 mins by spectrophotometric analysis.
Conditions: not given
`N=C(N)c1ccc(CNC(=O)[C@H](Cc2ccc(O)cc2)NC(=O)[C@@H](CC2CCCCC2)NCC(=O)O)cc1` came in with an IC50 of 3.9 µM.
On the same count and under the same terms, the result for `N=C(N)c1ccc(CNC(=O)C(CCC2CCNCC2)NC(=O)[C@@H](CC2CCCCC2)NCC(=O)O)cc1` (mixture of isomers) reads 22 µM.
Still for that read-out and setting: the figure for `N=C(N)c1ccc(CNC(=O)[C@@H](NC(=O)[C@@H](CC2CCCCC2)NCC(=O)O)C2CCNCC2)cc1` is 26 µM; for `N=C(N)c1ccc(CNC(=O)C2(NC(=O)[C@H](NCC(=O)O)C3CCCCC3)Cc3ccccc3C2)cc1` it is 36 µM.

The next series has as its target T5, Vitamin K-dependent protein C. The series is described as follows: Inhibition of human APC using S-2366 as substrate preincubated for 300 seconds followed by substrate addition measured after 40 mins by spectrophotometric analysis.
Conditions: not given
Compound `N=C(N)c1ccc(CNC(=O)[C@H](Cc2ccc(O)cc2)NC(=O)[C@@H](CC2CCCCC2)NCC(=O)O)cc1` had an IC50 of 260 nM.
Still for that read-out and setting: the result for `N=C(N)c1ccc(CNC(=O)C(CCC2CCNCC2)NC(=O)[C@@H](CC2CCCCC2)NCC(=O)O)cc1` (mixture of isomers) reads 920 nM; that for `N=C(N)c1ccc(CNC(=O)[C@@H](NC(=O)[C@@H](CC2CCCCC2)NCC(=O)O)C2CCNCC2)cc1`, 3100 nM; that for `N=C(N)c1ccc(CNC(=O)C2(NC(=O)[C@H](NCC(=O)O)C3CCCCC3)Cc3ccccc3C2)cc1`, 1700 nM.
